Screens from PubChem BioAssay.
HUVEC inhibit – blocks proliferation of human endothelial cells; HUVEC proliferation, CellTiter-Glo luminescence, 72 h; hits give low values; viability, % at 10 µM (by protocol); 86,000 compounds, 1.1% hits;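 active = viability at or below 30%; inactive = viability above 30%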;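 note: 100% = median luminescence of DMSO-only cell control wells on each plate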
HCT116 bCat-KO – beta-catenin-lacking colon tumor cell growth suppression. HCT116 beta-catenin knockout viability, CellTiter-Glo, 60 h; hits give low values. viability, % at 10 µM. 140,000 compounds, 1.5% hits;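 active = viability at or under a set limit, the compound median less 4 SD, cut at about 6% in these data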;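 note: 0% = Hyamine 1622 control at 20 µM and 100% = untreated cell control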
Fibroblast inh – blocks proliferation of human lung fibroblasts; viability, % at 10 µM; 85,000 compounds, 1.1% hits; LL 47 human lung fibroblast viability, ATP luminescence; hits give low values;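 active = viability at or below 50% in the single dose screen; inactive = viability above 50%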;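 note: compound exposure lasted 72 h before the ATP readout; 100% = median luminescence of untreated cell-only wells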
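Material: Human LL 47 lung fibroblast cells | Input: 1,150 cells/well | Buffer or medium: IMEM plus 15% FBS | Compound dosing: 0.1% DMSO in all compound wells | Times: Overnight cell rest, 72 h compound treatment at 37 °C | Signal: CellTiter-Glo luminescence measuring cellular ATP | Measure: % viability versus median cells-only luminescence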
HCT116 PTEN-null – PTEN-deleted cell growth suppression | HCT116 PTEN-null viability, CellTiter-Glo, 60 h; hits give low values | viability, % at 10 µM | 140,000 compounds, 1.2% hits | AID 827;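 active = viability at or below a set limit, 4 SD under the median of all tested compounds, cut at about 3.7% in these data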;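 note: PTEN knockout HCT116 line with beta catenin targeted HCT116 as companion control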
H69AR inhibit – blocks growth of human H69AR lung tumor cells; H69AR lung tumor viability, ATP luminescence, 72 h; hits give low values; viability, % at 10 µM; 85,000 compounds, 6% hits; AID 598;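 active = viability at or below 40%; inactive = viability above 40%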;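 note: multidrug resistant small cell line overexpressing MRP-1 efflux transporter; 100% = mean luminescence of untreated control wells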
Numbers without * were called inactive; . = no result shown. Only a selection was taken, and hits are over-represented in it overall.

SMILES | HUVEC inhibit | HCT116 bCat-KO | Fibroblast inh | HCT116 PTEN-null | H69AR inhibit
COc1ccc(/C=C/C(=O)c2cc(F)ccc2OC(=O)c2ccc(OC)c(OC)c2)cc1OC | . | 2.9* | . | 3.3* | .
Cc1cc(N2CCOCC2)ncc1[N+](=O)[O-] | . | 86 | . | 87 | .
Cc1nc(SCC(=O)Nc2cc(C)on2)c2c(=O)n(C)c(=O)n(C)c2n1 | 97 | 92 | 97 | 84 | 80
N#Cc1c(/N=C/c2ccco2)oc(-c2ccccc2)c1-c1ccccc1 | 109 | 98 | 92 | 103 | 98
COc1cccc(-c2nnc3sc(-c4ccc(Cl)cc4)nn23)c1 | 106 | . | 108 | . | 98
C=C(CC)C(=O)c1ccc(OCC(=O)O)c(Cl)c1Cl | 57 | 72 | 60 | 72 | 12*
Cn1c(C(=O)NCCCN2CCOCC2)cc2c(=O)n(C)c3ccccc3c21 | 88 | 65 | 93 | 71 | 106
COc1cc(SC)ccc1C(=O)OC1CCOC1=O (centres undefined) | 90 | 95 | 103 | 99 | 85
Cc1noc2ncnc(Sc3c(Cl)cccc3Cl)c12 | 52 | 11 | 49* | 8 | 16*
CCN(CC)S(=O)(=O)c1ccc(NC(=O)COC(=O)CN2C(=O)c3ccccc3C2=O)cc1 | . | 110 | . | 103 | .
C=CCNC(=O)c1onc(CSc2ccc(C(C)C)cc2)c1C(=O)O | . | 90 | . | 90 | .
CCN(CC)c1ccc(/C=N/NC(=O)c2ccc(Br)o2)cc1 | . | 81 | . | 80 | .
COc1cc(C(=O)Nc2cc(-c3nc4cc(C)ccc4o3)ccc2C)cc(OC)c1OC | 43 | 97 | 58 | 88 | 30*
Cc1cc(=O)oc2cc(OCC(=O)N3CC(C)OC(C)C3)ccc12 (centres undefined) | 94 | 92 | 104 | 102 | 93
CCCCN1C(=O)C(NC(C)=O)c2cc(Br)ccc21 (centres undefined) | 95 | 62 | 100 | 65 | 24*
c1ccc(Cc2nn3c(Cn4nnc5ccccc54)nnc3s2)cc1 | 83 | 89 | 88 | 93 | 99
Cc1c(Cl)ccc2sc(NC(=O)CN3C(=O)c4ccccc4C3=O)nc12 | . | 0.8* | . | 0.5* | .
O=C(CN1CCN(Cc2ccccc2F)C1=O)NCCN1CCOCC1 | 102 | 107 | 99 | 104 | 103
COc1ccc(N2C(=O)NC3CC2(C)Oc2ccc(Br)cc23)cc1OC (centres undefined) | 91 | 90 | 83 | 88 | 38*
COC(=O)NC(=S)Nc1ccc(Oc2ccc(Cl)cc2Cl)c(Cl)c1 | 57 | 23 | 103 | 26 | 24*
COc1ccc(CN(C(=O)c2ccco2)c2ccc(C)cc2)cc1OC | 105 | 92 | 91 | 108 | 94
Cc1c(Cl)cccc1N/C(SCC(=O)N1CCCCCC1)=C(/C#N)c1nc2ccccc2s1 | . | 1.7* | . | 1.6* | .
Cn1cc(-c2nnc(-c3ccccc3)o2)c2ccccc21 | 18* | 84 | 59 | 82 | 54
O=C(N/N=C\c1ccc(CNS(=O)(=O)c2ccc(Cl)cc2)o1)C(=O)Nc1ccc(Oc2ccccc2)cc1 | . | 1.4* | . | 2.0* | .
OC(CNCCc1ccc(C(F)(F)F)cc1)COc1cccc2ccccc12 (centres undefined) | . | 1.7* | . | 1.7* | .
SMILES | HUVEC inhibit | HCT116 bCat-KO | Fibroblast inh | HCT116 PTEN-null | H69AR inhibit
N#CC(=C1CCCC1)c1nc(-c2ccccc2O)cs1 | 80 | 67 | 88 | 62 | 29*
Cc1ccc(S(=O)(=O)NC2OC(=O)C(Cl)=C2Cl)cc1 (centres undefined) | 81 | 90 | 97 | 89 | 7.0*
N#Cc1ccc(NC(=O)Nc2ccc(Cl)cc2)cc1 | 35 | 4.0* | 39* | 3.4* | 7.1*
O=C(NCc1ccco1)/C(=C/c1cccnc1)NC(=O)c1cccc(Br)c1 | . | 87 | . | 88 | .
CCOC(=O)C1=C(CSc2nc3ccccc3s2)NC(=O)NC1c1ccc(OC)cc1 (centres undefined) | . | 5.7* | . | 21 | .
COc1ccc(C)cc1NS(=O)(=O)c1ccc(NC(=O)CN(c2cc([N+](=O)[O-])ccc2C)S(C)(=O)=O)cc1 | . | 40 | . | 34 | .
O=C1NC(CCc2ccccc2)C(=O)N1Cc1cccc2ccccc12 (centres undefined) | . | 90 | . | 94 | .
CC(=O)Nc1ccc(OCC(O)CN2CCN(c3cccc(Cl)c3)CC2)cc1 (centres undefined) | 100 | 85 | 99 | 96 | 92
COC(=O)c1[nH]c2cccc(C)c2c1NC(=O)CN1CCN(c2ccccc2OC)CC1 | 99 | 95 | 96 | 91 | 74
Cc1oc(-c2ccccc2Cl)nc1Cn1cccc1C1=NC(c2ccccc2)CO1 (centres undefined) | 87 | 59 | 93 | 61 | 97
Cc1ccc(C2CC(C(F)F)n3ncc(C(=O)Nc4cnn(Cc5ccccc5C)c4)c3N2)cc1 (centres undefined) | 16* | 1.8* | 63 | 2.1* | 14*
CN1CCN(CCCNc2nc3ccccc3c3nc(-c4ccccc4)nn23)CC1 | 70 | . | 67 | . | 28*
Cc1cc(C)cc(NC(=O)CN2CCCN(S(=O)(=O)c3ccc(Br)s3)CC2)c1 | 66 | 53 | 87 | 58 | 53
CC(C)OCCCN1C(=O)c2[nH]nc(-c3ccccc3O)c2C1c1cccc(Cl)c1 (centres undefined) | 5.7* | 40 | 86 | 19 | 6.5*
COc1ccc(-c2csc3nc(C)n(-n4cccc4)c(=O)c23)cc1OC | 68 | 91 | 80 | 99 | 98
COc1ccc(NCc2ccc([N+](=O)[O-])s2)cc1 | . | 62 | . | 68 | .
C=CCn1c(SCC(O)Cn2c3ccccc3c3ccccc32)nnc1-c1ccco1 (centres undefined) | 62 | 86 | 87 | 78 | 26*
COc1cc2c(=O)n(Cc3ccccc3)c(=O)n(CC(=O)NCCc3ccccc3)c2cc1OC | 76 | 67 | 65 | 33 | 33*
CCCc1nc(NCc2ccncc2)c2nnn(Cc3ccccc3F)c2n1 | 89 | 1.9* | 90 | 3.2* | 42
CCN(CC)CCNC(=O)c1nn(-c2ccc(C)cc2)c(=O)c2c1c1ccccc1n2C | 20* | 7 | 54 | 6 | 64
COc1cc(CN2CCN(c3cccc(Cl)c3)CC2)cc(OC)c1OC | 59 | 32 | 66 | 27 | 26*
Cc1cc(N2C3CCC2CC(O)(c2ccc(F)cc2)C3)nc(-c2ccccc2)n1 (centres undefined) | 60 | 58 | 56 | 60 | 26*
Cc1cc(C)c(C#N)c(SCc2cn3c(C)cccc3n2)n1 | . | 93 | . | 91 | .
CN(C)c1ccc2c(O)cc(=O)n(C)c2c1 | 95 | 73 | 102 | 76 | 22*
COc1cccc(N2CCN(CC(=O)c3c[nH]c4ccc(OC)cc34)CC2C)c1 (centres undefined) | 93 | 58 | 95 | 59 | 74
C[C@]12CC[C@@H]3c4ccc(OC(=O)c5ccccc5)cc4CC[C@H]3[C@@H]1CC[C@@H]2O | 55 | 47 | 93 | 44 | 26*
O=C(/C=C/c1ccc([N+](=O)[O-])cc1)c1cccnc1 | . | 1.4* | . | 1.6* | .
CC(NC(=S)Nc1ccccc1Cl)C(c1ccccc1)N1CCOCC1 (centres undefined) | . | 42 | . | 44 | .
Cc1ccc(NC(=O)Cc2c[nH]c3ccccc23)cc1S(=O)(=O)N1CCCCCC1 | . | 78 | . | 77 | .
Cc1ccc(-c2nn(-c3ccccc3)c3[nH]c(=O)c(CNCc4ccccc4)cc23)cc1 | 4.8* | 3.5* | 72 | 13 | 92
